In paper PMC2735267 (Neuropharmacology, 2009):
Read-outs that look alike come from different tables or passages of the source. Marks after values point to notes of the source that are not given here.

Assays:
[1] = molecular target: α7-nAChR (Mus musculus, UniProt P49582); assay: biochemical; format: binding, C57BL/6J mice; conditions: read-out: [125I]α-bungarotoxin (WT) Ki; […]; 0.5 nM ligand; one-site model
[2] = test system: [125I]epibatidine binding sites (β2*- and β4*-nAChR); design: species or system C57BL/6J mice; conditions: inferior colliculus, wild-type
[3] = molecular target: β2*-nAChR (Mus musculus, UniProt O70174+Q9ERK7); assay: biochemical; format: binding, C57BL/6J mice; conditions: read-out: [125I]epibatidine (β4 -/-) Ki; inferior colliculi, β4-/- mice; 200 pM ligand
[4] = test system: DBA/2J mice; assay: 3-IC-induced hypothermia; format: in vivo, mouse
[5] = test system: C57BL/6J mice; assay: 3-IC-induced hypothermia; format: in vivo, mouse
[6] = test system: β2 null mutant mice; assay: 3-IC-induced hypothermia in β2 null mutant and wild-type mice; format: in vivo, mouse; conditions: 0.2 mg/kg ip
Procedure, shortened: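 Null mutants were backcrossed onto C57BL/6J for at least 10 generations, genotyped from tail DNA, and compared with wild-type mice (β2-/- n = 5; β4-/- n = 5). Test compound was given at 0.2 mg/kg IP in 10 µl/g body weight. Rectal temperature was taken every 5 minutes with a peanut-oil-lubricated probe inserted 1.5 cm. Data are mean ± SEM, analysed by repeated-measures ANOVA (time × genotype).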

[7] = test system: cytisine-sensitive [125I]epibatidine binding sites; format: in vivo, DBA/2J mice; conditions: for Cytisine-sensitive [125I]epibatidine binding: 3-IC 0.2 mg/kg/h iv 7 days; for Cytisine-sensitive [125I]epibatidine binding % change: 3-IC 0.2 mg/kg/h iv 7 days vs saline
[8] = test system: α7* nAChR binding sites; format: in vivo, DBA/2J mice; conditions: for [125I]α-bungarotoxin binding: 3-IC 0.2 mg/kg/h iv 7 days; for [125I]α-bungarotoxin binding % change: 3-IC 0.2 mg/kg/h iv 7 days vs saline
[9] = molecular target: α7* receptors; conditions: read-out: Ki α7* receptors in rat brain; ref Abin-Carriquiry et al., 2006; cited from earlier work
[10] = molecular target: α4β2* receptors; conditions: read-out: Ki α4β2* receptors in rat brain; ref Abin-Carriquiry et al., 2006; cited from earlier work
[11] = molecular target: human α4β2; conditions: read-out: Ki human α4β2; expressed in Xenopus oocytes; ref Slater et al., 2003; cited from earlier work
[12] = dorsolateral geniculate nucleus
[13] = superior colliculus (optic nerve)
[14] = superior colliculus (sup. gray)
[15] = ventral tegmental area, listed as 3-iodocytisine
[16] = inferior colliculus (externall)
[17] = supramammillary hypothalamic nucleus
[18] = ventrolateral geniculate nucleus

β2*-nAChR, sequence (O70174 31-629): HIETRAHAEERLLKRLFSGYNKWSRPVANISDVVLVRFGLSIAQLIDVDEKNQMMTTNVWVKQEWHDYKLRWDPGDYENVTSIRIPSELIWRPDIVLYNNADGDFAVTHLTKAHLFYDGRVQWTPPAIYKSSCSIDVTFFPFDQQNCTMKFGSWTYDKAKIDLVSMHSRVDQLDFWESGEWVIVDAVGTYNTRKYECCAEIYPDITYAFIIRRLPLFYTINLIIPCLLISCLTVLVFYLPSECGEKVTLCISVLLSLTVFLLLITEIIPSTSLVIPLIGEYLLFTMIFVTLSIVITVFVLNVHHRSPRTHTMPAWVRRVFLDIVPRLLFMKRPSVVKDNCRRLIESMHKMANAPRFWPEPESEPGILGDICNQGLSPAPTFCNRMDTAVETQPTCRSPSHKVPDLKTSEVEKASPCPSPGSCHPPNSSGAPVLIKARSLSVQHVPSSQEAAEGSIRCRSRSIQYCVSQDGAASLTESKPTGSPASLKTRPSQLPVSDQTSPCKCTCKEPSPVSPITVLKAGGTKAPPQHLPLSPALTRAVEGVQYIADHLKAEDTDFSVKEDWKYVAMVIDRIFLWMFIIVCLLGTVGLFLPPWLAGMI
β2*-nAChR, sequence (Q9ERK7 26-501): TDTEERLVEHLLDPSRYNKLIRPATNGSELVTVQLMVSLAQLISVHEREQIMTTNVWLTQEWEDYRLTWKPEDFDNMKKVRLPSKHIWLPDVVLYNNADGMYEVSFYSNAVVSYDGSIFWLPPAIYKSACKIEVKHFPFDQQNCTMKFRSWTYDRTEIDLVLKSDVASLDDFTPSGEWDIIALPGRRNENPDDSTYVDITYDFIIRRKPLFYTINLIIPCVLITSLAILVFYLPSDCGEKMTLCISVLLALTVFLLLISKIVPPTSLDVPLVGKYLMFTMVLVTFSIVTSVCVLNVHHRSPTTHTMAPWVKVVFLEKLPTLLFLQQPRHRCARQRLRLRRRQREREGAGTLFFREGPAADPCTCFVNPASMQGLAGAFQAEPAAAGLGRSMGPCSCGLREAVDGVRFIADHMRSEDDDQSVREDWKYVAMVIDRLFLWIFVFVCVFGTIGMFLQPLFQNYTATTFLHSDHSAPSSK
α7-nAChR, sequence (P49582 23-502): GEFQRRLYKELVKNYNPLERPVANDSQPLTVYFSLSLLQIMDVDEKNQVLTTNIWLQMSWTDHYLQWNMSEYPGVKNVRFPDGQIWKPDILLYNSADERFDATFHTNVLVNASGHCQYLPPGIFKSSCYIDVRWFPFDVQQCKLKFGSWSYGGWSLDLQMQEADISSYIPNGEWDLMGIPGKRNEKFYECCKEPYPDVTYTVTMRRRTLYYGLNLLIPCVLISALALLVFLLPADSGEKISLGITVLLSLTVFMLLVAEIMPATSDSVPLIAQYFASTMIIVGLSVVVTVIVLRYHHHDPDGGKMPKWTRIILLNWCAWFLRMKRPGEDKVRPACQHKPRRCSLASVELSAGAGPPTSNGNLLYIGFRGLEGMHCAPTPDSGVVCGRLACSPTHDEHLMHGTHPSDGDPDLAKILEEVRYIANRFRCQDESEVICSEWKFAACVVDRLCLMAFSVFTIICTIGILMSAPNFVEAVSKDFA

## O=c1c(I)ccc2n1C[C@@H]1CNC[C@H]2C1 [3-IC, 3-iodocytisine]
[1]
  Ki: 2.2 ± 1.2 nM
[2]
  difference in affinity for the two [125I]epibatidine binding sites: 1.6 fold
[3]
  Ki: 0.128 ± 0.003 nM
[4]; 0.2 mg/kg ip acute, DBA/2J
  decrease of basal temperature: 7.7 ± 0.5 °C
[4]; 0.2 mg/kg ip, DBA/2J and C57BL/6J
  tremors or diarrhea: without inducing tremors or diarrhea
[4]; 1 mg/kg ip, DBA/2J
  maximal temperature decrease: 11.9 ± 0.4 °C
[4]; 3-IC 0.2 mg/kg, DBA/2J
  time of maximal hypothermia after 3-IC injection, saline pretreated: 40 min
[4]; any dose tested (0.05-1 mg/kg ip), DBA/2J and C57BL/6J
  seizures: no seizures were noted
[4]; hexamethonium experiment, 3-IC 0.2 mg/kg, DBA/2J
  maximal 3-IC-induced hypothermia after saline pretreatment: 8.10 ± 0.63 °
[4]; ip acute, DBA/2J and C57BL/6J
  doses at which tremors were seen: above 0.5 mg/kg
[4]; ip, DBA/2J, maximal drop in temperature
  ED50 for hypothermia: 0.15 ± 0.04 mg/kg
[4]; mecamylamine experiment, 3-IC 0.2 mg/kg ip, DBA/2J
  3-IC-induced hypothermia after saline pretreatment: 8.50 ± 0.42 °C
[5]; 0.2 mg/kg ip acute
  decrease of basal temperature: 9.2 ± 1.13 °C
[5]; 1 mg/kg ip
  maximal temperature decrease: 13.3 ± 0.9 °C
[5]; hexamethonium experiment, 3-IC 0.2 mg/kg
  maximal 3-IC-induced hypothermia after saline pretreatment: 9.25 ± 0.76 °C
[5]; ip, maximal drop in temperature
  ED50 for hypothermia: 0.16 ± 0.03 mg/kg
[5]; mecamylamine experiment, 3-IC 0.2 mg/kg ip
  3-IC-induced hypothermia after saline pretreatment: 9.25 ± 0.76 °C
[6]; β2+/+ mice
  maximal 3-IC induced hypothermia (decrease of temperature): 9.8 ± 0.76 °C
[6]; β2-/- mice
  maximal 3-IC induced hypothermia (decrease of temperature): 8.4 ± 1 °C
[7]; anterior olfactory nucleus
  Cytisine-sensitive [125I]epibatidine binding: 16.1 ± 1.4 fmol/mg
  Cytisine-sensitive [125I]epibatidine binding % change: 53.5%
[7]; anteromedial thalamic nucleus
  Cytisine-sensitive [125I]epibatidine binding: 50.3 ± 4.0 fmol/mg
  Cytisine-sensitive [125I]epibatidine binding % change: -0.8%
[7]; caudate putamen
  Cytisine-sensitive [125I]epibatidine binding: 20.3 ± 1.9 fmol/mg
  Cytisine-sensitive [125I]epibatidine binding % change: 68.3 * %
[7]; cingulate cortex
  Cytisine-sensitive [125I]epibatidine binding: 23.6 ± 1.5 fmol/mg
  Cytisine-sensitive [125I]epibatidine binding % change: 42.0%
[7]; dentate gyrus (granular layer)
  Cytisine-sensitive [125I]epibatidine binding: 12.3 ± 0.6 fmol/mg
  Cytisine-sensitive [125I]epibatidine binding % change: 46.8 * %
[7]; [12]
  Cytisine-sensitive [125I]epibatidine binding: 70.7 ± 3.9 fmol/mg
  Cytisine-sensitive [125I]epibatidine binding % change: 9.7%
[7]; dorsomedial thalamic nucleus
  Cytisine-sensitive [125I]epibatidine binding: 52.9 ± 5.2 fmol/mg
  Cytisine-sensitive [125I]epibatidine binding % change: -4.5%
[7]; fasciculus retroflexus
  Cytisine-sensitive [125I]epibatidine binding: 40.2 ± 4.0 fmol/mg
  Cytisine-sensitive [125I]epibatidine binding % change: 1.0%
[7]; hippocampus (CA1-3)
  Cytisine-sensitive [125I]epibatidine binding: 9.0 ± 0.2 fmol/mg
  Cytisine-sensitive [125I]epibatidine binding % change: 56.3 *** %
[7]; inferior colliculus (central)
  Cytisine-sensitive [125I]epibatidine binding: 12.2 ± 2.5 fmol/mg
  Cytisine-sensitive [125I]epibatidine binding % change: 97.2 * %
[7]; inferior colliculus (dorsal)
  Cytisine-sensitive [125I]epibatidine binding: 22.8 ± 2.1 fmol/mg
  Cytisine-sensitive [125I]epibatidine binding % change: 68.7 * %
[7]; inferior colliculus (external)
  Cytisine-sensitive [125I]epibatidine binding: 16.8 ± 2.1 fmol/mg
  Cytisine-sensitive [125I]epibatidine binding % change: 88.9 * %
[7]; interpeduncular nucleus
  Cytisine-sensitive [125I]epibatidine binding: 194.7 ± 42.8 fmol/mg
  Cytisine-sensitive [125I]epibatidine binding % change: -0.6%
[7]; medial geniculate nucleus
  Cytisine-sensitive [125I]epibatidine binding: 49.4 ± 8.2 fmol/mg
  Cytisine-sensitive [125I]epibatidine binding % change: 27.2%
[7]; medial habenula
  Cytisine-sensitive [125I]epibatidine binding: 171.3 ± 36.4 fmol/mg
  Cytisine-sensitive [125I]epibatidine binding % change: 52.6%
[7]; nucleus accumbens
  Cytisine-sensitive [125I]epibatidine binding: 15.9 ± 2.1 fmol/mg
  Cytisine-sensitive [125I]epibatidine binding % change: 91.8 * %
[7]; olfactory tubercle
  Cytisine-sensitive [125I]epibatidine binding: 14.5 ± 1.6 fmol/mg
  Cytisine-sensitive [125I]epibatidine binding % change: 83.5 * %
[7]; optic tract
  Cytisine-sensitive [125I]epibatidine binding: 15.1 ± 2.9 fmol/mg
  Cytisine-sensitive [125I]epibatidine binding % change: 126.2%
[7]; optic tract, listed as 3-iodocytisine
  Cytisine-sensitive [125I]epibatidine binding % change: 126.2 * %
[7]; parietal cortex (layers 1-3)
  Cytisine-sensitive [125I]epibatidine binding: 9.1 ± 1.0 fmol/mg
  Cytisine-sensitive [125I]epibatidine binding % change: 71.7 * %
[7]; parietal cortex (layers 4-6)
  Cytisine-sensitive [125I]epibatidine binding: 19.0 ± 1.6 fmol/mg
  Cytisine-sensitive [125I]epibatidine binding % change: 79.7 * %
[7]; retrosplenial Cortex
  Cytisine-sensitive [125I]epibatidine binding: 26.6 ± 2.7 fmol/mg
  Cytisine-sensitive [125I]epibatidine binding % change: 35.6%
[7]; subiculum
  Cytisine-sensitive [125I]epibatidine binding: 41.7 ± 3.8 fmol/mg
  Cytisine-sensitive [125I]epibatidine binding % change: 27.8%
[7]; substantia nigra
  Cytisine-sensitive [125I]epibatidine binding: 43.6 ± 7.3 fmol/mg
  Cytisine-sensitive [125I]epibatidine binding % change: 38.0%
[7]; [13]
  Cytisine-sensitive [125I]epibatidine binding: 47.3 ± 2.2 fmol/mg
  Cytisine-sensitive [125I]epibatidine binding % change: 60.6 *** %
[7]; [14]
  Cytisine-sensitive [125I]epibatidine binding: 51.2 ± 4.4 fmol/mg
  Cytisine-sensitive [125I]epibatidine binding % change: 50.2 ** %
[7]; ventral tegmental area
  Cytisine-sensitive [125I]epibatidine binding: 25.1 ± 1.5 fmol/mg
  Cytisine-sensitive [125I]epibatidine binding % change: 45.2%
[7]; [15]
  Cytisine-sensitive [125I]epibatidine binding % change: 45.2 * %
[7]; ventromedial thalamic nucleus
  Cytisine-sensitive [125I]epibatidine binding: 50.7 ± 1.5 fmol/mg
  Cytisine-sensitive [125I]epibatidine binding % change: -0.8%
[7]; zona incerta
  Cytisine-sensitive [125I]epibatidine binding: 13.7 ± 1.2 fmol/mg
  Cytisine-sensitive [125I]epibatidine binding % change: 55.3 * %
[8]; caudate putamen
  [125I]α-bungarotoxin binding: 19.6 ± 2.3 fmol/mg
  [125I]α-bungarotoxin binding % change: 65.8%
[8]; caudate putamen, listed as 3-iodocytisine
  [125I]α-bungarotoxin binding % change: 65.8 * %
[8]; cingulate cortex
  [125I]α-bungarotoxin binding: 6.3 ± 1.4 fmol/mg
  [125I]α-bungarotoxin binding % change: 11.7%
[8]; dentate gyrus (granular layer)
  [125I]α-bungarotoxin binding: 11.7 ± 1.2 fmol/mg
  [125I]α-bungarotoxin binding % change: 63.5%
[8]; hippocampus (CA1-3)
  [125I]α-bungarotoxin binding: 10.2 ± 0.8 fmol/mg
  [125I]α-bungarotoxin binding % change: 77.5%
[8]; hippocampus (CA1-3), listed as 3-iodocytisine
  [125I]α-bungarotoxin binding % change: 77.5 ** %
[8]; inferior colliculus (central)
  [125I]α-bungarotoxin binding: 37.6 ± 4.2 fmol/mg
  [125I]α-bungarotoxin binding % change: 21.7%
[8]; inferior colliculus (dorsal)
  [125I]α-bungarotoxin binding: 21.7 ± 3.7 fmol/mg
  [125I]α-bungarotoxin binding % change: 14.4%
[8]; [16]
  [125I]α-bungarotoxin binding: 23.5 ± 4.1 fmol/mg
  [125I]α-bungarotoxin binding % change: 33.1%
[8]; interpeduncular nucleus
  [125I]α-bungarotoxin binding: 23.5 ± 1.4 fmol/mg
  [125I]α-bungarotoxin binding % change: 26.2 * %
[8]; medial habenula
  [125I]α-bungarotoxin binding: 11.6 ± 1.0 fmol/mg
  [125I]α-bungarotoxin binding % change: 26.4%
[8]; nucleus accumbens
  [125I]α-bungarotoxin binding: 6.8 ± 0.7 fmol/mg
  [125I]α-bungarotoxin binding % change: 81.2%
[8]; nucleus accumbens, listed as 3-iodocytisine
  [125I]α-bungarotoxin binding % change: 81.2 ** %
[8]; parietal cortex (layers 1-3)
  [125I]α-bungarotoxin binding: 5.9 ± 0.3 fmol/mg
  [125I]α-bungarotoxin binding % change: 79.3 ** %
[8]; parietal cortex (layers 4-6)
  [125I]α-bungarotoxin binding: 7.8 ± 0.4 fmol/mg
  [125I]α-bungarotoxin binding % change: 74.4 ** %
[8]; retrosplenial Cortex
  [125I]α-bungarotoxin binding: 4.8 ± 0.4 fmol/mg
  [125I]α-bungarotoxin binding % change: 21.2%
[8]; subiculum
  [125I]α-bungarotoxin binding: 7.1 ± 0.7 fmol/mg
  [125I]α-bungarotoxin binding % change: 22.0%
[8]; substantia nigra
  [125I]α-bungarotoxin binding: 7.9 ± 0.9 fmol/mg
  [125I]α-bungarotoxin binding % change: 29.5%
[8]; [13]
  [125I]α-bungarotoxin binding: 11.5 ± 0.5 fmol/mg
  [125I]α-bungarotoxin binding % change: 44.2 ** %
[8]; [14]
  [125I]α-bungarotoxin binding: 23.1 ± 0.8 fmol/mg
  [125I]α-bungarotoxin binding % change: 34.7 ** %
[8]; [17]
  [125I]α-bungarotoxin binding: 12.1 ± 1.2 fmol/mg
  [125I]α-bungarotoxin binding % change: 24.4%
[8]; ventral tegmental area
  [125I]α-bungarotoxin binding: 5.2 ± 0.4 fmol/mg
  [125I]α-bungarotoxin binding % change: 40.5%
[8]; [15]
  [125I]α-bungarotoxin binding % change: 40.5 * %
[8]; [18]
  [125I]α-bungarotoxin binding: 18.1 ± 1.2 fmol/mg
  [125I]α-bungarotoxin binding % change: 30.2 * %
[8]; zona incerta
  [125I]α-bungarotoxin binding: 11.1 ± 1.0 fmol/mg
  [125I]α-bungarotoxin binding % change: 52.1%
[8]; zona incerta, listed as 3-iodocytisine
  [125I]α-bungarotoxin binding % change: 52.1 * %
[9]
  Ki: 115 nM
[10]
  Ki: 0.17 nM
[11]
  Ki: 0.7 nM
